Key:
Candida albicans [1] = assay: Minimum effective concentration is the lowest concentration at which some (5%) morphologically abnormal cells were observed under microscopic examination.; format: functional; details: read-out: MEC
Outline: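 C. albicans H-317 (clinical isolate) grown at 37 °C in yeast nitrogen base with 0.5% isoleucine and 5.0% glucose, harvested at early log phase, washed. Twofold serial dilutions in yeast nitrogen base, 1×10^6 cells/mL per well, 48 h at 37 °C in humid chamber with slight agitation; wells examined microscopically for lowest concentration giving ~5% abnormal cells.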

Candida albicans [2] = assay: (§1) Concentration at which 50% of the cells incubated, were not able to form colonies when replated.; format: functional
Outline: (§2)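 C. albicans H-317 grown at 37 °C with stirring in yeast nitrogen base with 0.5% isoleucine and 5.0% glucose, harvested at early log phase. Cells were exposed at 1×10^6 cells/mL to twofold serial drug dilutions and incubated 48 h at 37 °C in a humid chamber. Wells were plated on potato dextrose agar for 2 days at 37 °C. Viability was taken as colonies versus hemocytometer counts.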

[3] = molecular target: Chitin synthase 1 (Candida albicans) (UniProt P23316); assay: Inhibitory activity against chitin synthetase from Candida albicans H-317; format: functional
Chain of Chitin synthase 1 (Candida albicans) (P23316 whole entry, looked up): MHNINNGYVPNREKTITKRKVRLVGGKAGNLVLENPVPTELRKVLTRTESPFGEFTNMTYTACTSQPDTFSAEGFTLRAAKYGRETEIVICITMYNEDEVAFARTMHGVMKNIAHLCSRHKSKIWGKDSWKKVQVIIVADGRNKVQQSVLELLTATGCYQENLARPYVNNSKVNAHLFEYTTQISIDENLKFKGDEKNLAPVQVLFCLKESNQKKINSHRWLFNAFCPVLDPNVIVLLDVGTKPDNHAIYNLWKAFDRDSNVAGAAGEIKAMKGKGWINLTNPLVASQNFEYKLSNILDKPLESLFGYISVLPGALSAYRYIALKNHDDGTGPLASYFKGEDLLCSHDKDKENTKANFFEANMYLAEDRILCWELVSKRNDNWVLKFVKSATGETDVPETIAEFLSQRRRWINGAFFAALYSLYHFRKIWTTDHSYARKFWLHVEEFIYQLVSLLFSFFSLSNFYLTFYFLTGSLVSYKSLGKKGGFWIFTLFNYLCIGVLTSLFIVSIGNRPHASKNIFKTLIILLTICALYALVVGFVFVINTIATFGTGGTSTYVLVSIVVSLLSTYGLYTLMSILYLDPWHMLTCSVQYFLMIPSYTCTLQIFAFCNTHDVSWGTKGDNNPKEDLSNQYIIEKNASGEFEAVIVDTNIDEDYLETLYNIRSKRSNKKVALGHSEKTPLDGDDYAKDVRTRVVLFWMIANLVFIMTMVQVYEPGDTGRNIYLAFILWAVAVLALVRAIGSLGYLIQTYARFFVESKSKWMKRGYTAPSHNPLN
Outline: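 Mixed membrane fraction of C. albicans H-317 (5.17 mg protein/mL stock), trypsin-activated 10 min at 37 °C with ATP in imidazole buffer pH 6.5; trypsin inhibitor, GlcNAc and UDP-[14C]GlcNAc then added with inhibitor at 10^-3 to 10^-6 M. Aliquots taken at 5–60 min, acid/ethanol-precipitated chitin filtered and scintillation-counted; ID50 = concentration giving half of initial velocity from dose-response curves.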

Candida albicans [4] = assay: as §1; format: ADME, organism-based; details: read-out: Viability; outline: as §2

ID50 [3] | Compound | minimal effective concentration (Candida albicans [1]) | Viability (Candida albicans [2]) | LC50 (Candida albicans [4])
3.8 µM | NC(CCc1ccccc1)C(=O)NC(C(=O)O)[C@H]1O[C@@H](n2ccc(=O)[nH]c2=O)[C@H](O)[C@@H]1O (some centres undefined) | 60 µM | >8 mM | –
68 µM | NC(=O)NCCCC(N)C(=O)N[C@@H](C(=O)O)[C@H]1O[C@@H](n2ccc(=O)[nH]c2=O)[C@H](O)[C@@H]1O (some centres undefined) | 500 µM | >8 mM | –
> 100 µM | NC(C(=O)O)[C@H]1O[C@@H](n2ccc(=O)[nH]c2=O)[C@H](O)[C@@H]1O (some centres undefined) | 8000 µM | >8 mM | –
14 µM | CCCCC(N)C(=O)NC(C(=O)O)[C@H]1O[C@@H](n2ccc(=O)[nH]c2=O)[C@H](O)[C@@H]1O (some centres undefined) | 170 µM | 4 mM | –
16 µM | NC(Cc1ccc(Oc2ccc(O)cc2)cc1)C(=O)NC(C(=O)O)[C@H]1O[C@@H](n2ccc(=O)[nH]c2=O)[C@H](O)[C@@H]1O (some centres undefined) | 2000 µM | 4 mM | –
1.7 µM | N[C@@H](Cc1c[nH]c2ccccc12)C(=O)NC(C(=O)O)[C@H]1O[C@@H](n2ccc(=O)[nH]c2=O)[C@H](O)[C@@H]1O (some centres undefined) | 130 µM | >8 mM | –

Compound | ID50 [3] | minimal effective concentration (Candida albicans [1]) | Viability (Candida albicans [2]) | LC50 (Candida albicans [4])
NC(Cc1ccc(O)cc1)C(=O)NC(C(=O)O)[C@H]1O[C@@H](n2ccc(=O)[nH]c2=O)[C@H](O)[C@@H]1O (some centres undefined) | 4.9 µM | 8000 µM | – | > 8000 µM
NC(=O)OCC(O)C(O)C(N)C(=O)NC(C(=O)O)[C@H]1O[C@@H](n2cc(C(=O)O)c(=O)[nH]c2=O)[C@H](O)[C@@H]1O (some centres undefined) | 1.8 µM | 2 µM | 1 mM | –
